Experimental data as given in ChEMBL document CHEMBL1177874, “Synthesis and in vitro anticancer screening of some novel 4-[2-amino-3-cyano-4-substituted-5,6,7,8-tetrahydroquinolin-1-(4H)-yl]benzenesulfonamides” (Eur J Med Chem, 2010).

Tests used:
[1] = Cytotoxicity against mouse EAC cells assessed as non-viable cells at 100 ug/ml after 2 hrs by trypan blue exclusion assay; assay type: functional, Ehrlich
Summary of the method: (§1)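 EAC cells drawn aseptically by needle aspiration of ascitic fluid from previously inoculated mice; suspension at 2.5 × 10^6 cells per ml. Test agents dissolved in DMSO (1 ml) at 100, 50, 25 and 10 µg, then diluted into the cell suspension. Incubation 2 h at 37 °C. Non-viable cell percentage counted by trypan blue exclusion. IC50 taken from the survival ratio versus concentration curve.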

[2] = Cytotoxicity against mouse EAC cells assessed as non-viable cells at 10 ug/ml after 2 hrs by trypan blue exclusion assay; assay type: functional, Ehrlich; summary of the method: as §1
[3] = Cytotoxicity against mouse EAC cells assessed as non-viable cells at 25 ug/ml after 2 hrs by trypan blue exclusion assay; assay type: functional, Ehrlich; summary of the method: as §1
[4] = Cytotoxicity against mouse EAC cells assessed as non-viable cells at 50 ug/ml after 2 hrs by trypan blue exclusion assay; assay type: functional, Ehrlich; summary of the method: as §1
[5] = Cytotoxicity against mouse EAC cells after 2 hrs by trypan blue exclusion assay; assay type: functional, cell-based; settings: Ehrlich; summary of the method: as §1

Compound	Activity [1]	Activity [2]	Activity [3]	Activity [4]	IC50 [5]
N#CC1=C(N)N(c2ccc(S(N)(=O)=O)cc2)C2=C(CCCC2)C1c1ccccc1 (stereo not given)	30%	5%	10%	20%	> 100 µg/mL
N#CC1=C(N)N(c2ccc(S(N)(=O)=O)cc2)C2=C(CCCC2)C1c1ccc(Cl)c(Cl)c1 (stereo not given)	50%	1%	40%	50%	100 µg/mL
Cc1ccc(C2C(C#N)=C(N)N(c3ccc(S(N)(=O)=O)cc3)C3=C2CCCC3)cc1 (stereo not given)	90%	20%	30%	80%	85.7 µM
N#CC1=C(N)N(c2ccc(S(N)(=O)=O)cc2)C2=C(CCCC2)C1c1ccccc1O (stereo not given)	100%	10%	40%	50%	118 µM
N#CC1=C(N)N(c2ccc(S(N)(=O)=O)cc2)C2=C(CCCC2)C1c1ccc(O)cc1 (stereo not given)	100%	20%	42%	60%	82.9 µM
N#CC1=C(N)N(c2ccc(S(N)(=O)=O)cc2)C2=C(CCCC2)C1c1cccc([N+](=O)[O-])c1 (stereo not given)	12%	0%	1%	2%	> 100 µg/mL
N#CC1=C(N)N(c2ccc(S(N)(=O)=O)cc2)C2=C(CCCC2)C1c1ccc([N+](=O)[O-])cc1 (stereo not given)	20%	0%	5%	10%	> 100 µg/mL
N#CC1=C(N)N(c2ccc(S(N)(=O)=O)cc2)C2=C(CCCC2)C1c1ccccc1Cl (stereo not given)	10%	0%	0%	5%	> 100 µg/mL
N#CC1=C(N)N(c2ccc(S(N)(=O)=O)cc2)C2=C(CCCC2)C1c1ccc(Cl)cc1Cl (stereo not given)	70%	0%	50%	50%	105 µM
N#CC1=C(N)N(c2ccc(S(N)(=O)=O)cc2)C2=C(CCCC2)C1c1c(O)ccc2ccccc12 (stereo not given)	50%	10%	5%	20%	100 µg/mL
COc1ccc2ccccc2c1C1C(C#N)=C(N)N(c2ccc(S(N)(=O)=O)cc2)C2=C1CCCC2 (stereo not given)	50%	5%	10%	10%	100 µg/mL
COc1ccc(C2C(C#N)=C(N)N(c3ccc(S(N)(=O)=O)cc3)C3=C2CCCC3)c2ccccc12 (stereo not given)	20%	0%	5%	10%	> 100 µg/mL
N#CC1=C(N)N(c2ccc(S(N)(=O)=O)cc2)C2=C(CCCC2)C1/C=C/c1ccccc1 (stereo not given)	70%	50%	70%	90%	23.1 µM
COc1ccccc1C1C(C#N)=C(N)N(c2ccc(S(N)(=O)=O)cc2)C2=C1CCCC2 (stereo not given)	100%	30%	40%	50%	115 µM
COc1cc(C2C(C#N)=C(N)N(c3ccc(S(N)(=O)=O)cc3)C3=C2CCCC3)ccc1O (stereo not given)	50%	0%	2%	30%	100 µg/mL
CCOc1cc(C2C(C#N)=C(N)N(c3ccc(S(N)(=O)=O)cc3)C3=C2CCCC3)ccc1OC (stereo not given)	10%	0%	5%	5%	> 100 µg/mL
COc1cc(OC)c(C2C(C#N)=C(N)N(c3ccc(S(N)(=O)=O)cc3)C3=C2CCCC3)cc1OC (stereo not given)	100%	0%	0%	50%	101 µM
N#CC1=C(N)N(c2ccc(S(N)(=O)=O)cc2)C2=C(CCCC2)C1c1cccs1 (stereo not given)	20%	0%	5%	10%	> 100 µg/mL
Cc1ccc(C2C(C#N)=C(N)N(c3ccc(S(N)(=O)=O)cc3)C3=C2CCCC3)o1 (stereo not given)	30%	0%	10%	10%	> 100 µg/mL
COc1ccc(C2C(C#N)=C(N)N(c3ccc(S(N)(=O)=O)cc3)C3=C2CCCC3)cc1 (stereo not given)	100%	50%	90%	100%	22.9 µM
N#CC1=C(N)N(c2ccc(S(N)(=O)=O)cc2)C2=C(CCCC2)[C@@H]1c1ccc2c(c1)OCO2	100%	100%	100%	100%	< 22.2 µM
COc1cccc2c1C(=O)c1c(O)c3c(c(O)c1C2=O)C[C@@](O)(C(=O)CO)C[C@@H]3O[C@H]1C[C@H](N)[C@H](O)[C@H](C)O1 [DOXORUBICIN]	100%	17%	25%	70%	69.9 µM
